Published values of several laboratories.
Protocols differ between the studies behind these lines.
Tmem97: Sigma intracellular receptor 2 (Tmem97, Rattus norvegicus, UniProt Q5U3Y7)
Trypanothione synthetase: Trypanothione synthetase (Trypanosoma cruzi, UniProt Q9GT49)
EAPA: Endothiapepsin (EAPA, Cryphonectria parasitica, UniProt P11838)
BDKRB2: B2 bradykinin receptor (BDKRB2, Homo sapiens, UniProt P30411)
HTR2C: 5-hydroxytryptamine receptor 2C (HTR2C, Homo sapiens, UniProt P28335)
dxs: 1-deoxy-D-xylulose-5-phosphate synthase (dxs, Deinococcus radiodurans, UniProt Q9RUB5)
MMP3: Stromelysin-1 (MMP3, Homo sapiens, UniProt P08254)
TACR1: Substance-P receptor (TACR1, Homo sapiens, UniProt P25103)
SIK1: Serine/threonine-protein kinase SIK1 (SIK1, Homo sapiens, UniProt P57059)

Ic1cccc2cnccc12
inhibition (NMNAT1 (Homo sapiens, UniProt Q9HAN9); enzyme activity, inhibitor; 10 µM): -3%

N#Cc1cc(Cn2c(N3CCCC3)nc3ccccc32)ccc1F
inhibition (Tmem97; ligand displacement; 10 µM): 88.9%

CCNC(=O)CN1C(=O)Cc2c([nH]c3ccc(Br)cc23)-c2ccc(Cl)cc21
inhibition (Trypanothione synthetase; enzyme activity, inhibitor, absorbance; 30 µM): 41.4%

CN(C)C1CCN(CC#Cc2nn(C3CCCC3)c3nc(NCc4ccccc4)ncc23)C1 (stereo not shown)
inhibition (Serine/threonine-protein kinase PLK1 (PLK1, Homo sapiens, UniProt P53350); enzyme activity, inhibitor, FRET; 10 µM): -5%

CC(C)(C)OC(=O)NCCNC(=O)CN1C(=O)Cc2c([nH]c3ccc(Br)cc23)-c2ccc(Cl)cc21
inhibition (Trypanothione synthetase; enzyme activity, inhibitor, absorbance; 30 µM): 38.5%

CN(Cc1ccc(NC(=O)C2=Cc3cc(-c4ccc(OCCCCCCCF)cc4)ccc3CCC2)cc1)C1CCOCC1
inhibition (Tmem97; ligand displacement, radioligand; 10 µM): 17%

CCCCCC(NN)c1nnnn1Cc1ccc2c(c1)OCCO2 (stereo not shown)
inhibition (EAPA; enzyme activity, inhibitor; 200 µM): 48.2%

CCOC(=O)CN1C(=O)Cc2c([nH]c3ccc(Br)cc23)-c2ccc(Cl)cc21
inhibition (Trypanothione synthetase; enzyme activity, inhibitor, absorbance; 30 µM): 19.1%

Oc1cccc(Nc2nc(-c3ccc(F)cc3F)cs2)c1
inhibition (BDKRB2; cell-free assay; 10 µM): -68.7%

O=C1N=C(N2CCCCN2)S/C1=C\c1ccc(F)cc1O
inhibition (BDKRB2; ligand displacement, radioligand; 10 µM): < 10%

COc1cc2c3c(c1OC)-c1cc4c(cc1CC3N(C)CC2c1ccccc1)OCO4 (stereo not shown)
inhibition (HTR2C; ligand displacement, radioligand; 10 µM): < 50%

CCN(CC)C(=O)CN1C(=O)Cc2c([nH]c3ccc(Br)cc23)-c2ccc(Cl)cc21
inhibition (Trypanothione synthetase; enzyme activity, inhibitor, absorbance; 30 µM): 7.8%

FC(F)(F)c1ccc(-c2nnc(-c3cc4c(s3)CCCC4)o2)cn1
inhibition (dxs; enzyme activity, inhibitor; 120 µM): 0%

O=C(c1ccc(Cl)cc1)N(Cc1ccccc1)C1CCCCC1
inhibition (BDKRB2; cell-free assay; 10 µM): -1.6%

O=C(CN1C(=O)Cc2c([nH]c3ccc(Br)cc23)-c2ccc(Cl)cc21)N1CCNCC1
inhibition (Trypanothione synthetase; enzyme activity, inhibitor, absorbance; 30 µM): 17.1%

O=C(Nc1ccc(S(=O)(=O)N2CCC(Cl)CC2)cc1)c1ccc([N+](=O)[O-])o1
inhibition (BDKRB2; ligand displacement, radioligand; 10 µM): 4%

CCN(CC)c1ccc(C2Nc3ccc(C(=O)c4ccccc4)cc3NC3=C2C(=O)CC(C)(C)C3)cc1 (stereo not shown)
inhibition (HTR2C; ligand displacement, radioligand; 10 µM): 5%

O=C(O)c1ccc(C(=O)O)nc1
inhibition (MMP3; enzyme activity, inhibitor; 1 mM, pH 6): > 80%

COc1ccc(CCC(C)N2CCc3cc(OC)c(OC)cc3C2)cc1 (stereo not shown)
inhibition (Tmem97; ligand displacement, radioligand; 0.1 µM): 98%

CCC(C)C(NN)c1nnnn1CC(c1ccccc1)c1ccccc1 (stereo not shown)
inhibition (EAPA; enzyme activity, inhibitor; 200 µM): 40.3%

O=C(c1ccc(OCCN2CCCCC2)cc1)c1c(-c2ccc(O)cc2)sc2cc(O)ccc12
inhibition (Trypanothione synthetase; enzyme activity, inhibitor, absorbance; 25 µM): 24.5%

Oc1ccc(-c2nnc(CCCOc3ccc(Cl)cc3Cl)o2)c(F)c1
inhibition (dxs; enzyme activity, inhibitor; 120 µM): 49.2%

O=C(CN1C(=O)Cc2c([nH]c3ccc(Br)cc23)-c2ccc(Cl)cc21)NCCN1CCOCC1
inhibition (Trypanothione synthetase; enzyme activity, inhibitor, absorbance; 30 µM): 11.3%

NNC(COCc1ccccc1)c1nnnn1CCc1ccc(O)cc1 (stereo not shown)
inhibition (EAPA; enzyme activity, inhibitor; 200 µM): 91.5%

O=C(CN1C(=O)Cc2c([nH]c3ccc(Br)cc23)-c2ccc(Cl)cc21)N1CCN(c2ncccn2)CC1
inhibition (Trypanothione synthetase; enzyme activity, inhibitor, absorbance; 30 µM): 40.6%

CCCCCC(NN)c1nnnn1Cc1ccc2c(c1)OCO2 (stereo not shown)
inhibition (EAPA; enzyme activity, inhibitor; 200 µM): 32.8%

COc1cc(NC(C)=O)c(Cl)cc1C(=O)Nc1nccs1
inhibition (TACR1; cell-free assay; 10 µM): -2.9%

C=CC1=C(C)C2=Cc3c(C=C)c(C)c4[n]3[Sn]([Cl])([Cl])[n]3c(c(C)c(CCC(=O)O)c3=CC3=NC(=C4)C(C)=C3CCC(=O)O)=CC1=N2
inhibition (Trypanothione synthetase; enzyme activity, inhibitor, absorbance; 25 µM): 18.7%

CCCC(NN)c1nnnn1Cc1ccccc1 (stereo not shown)
inhibition (EAPA; enzyme activity, inhibitor; 200 µM): 3%

O=C(c1ccc(F)cc1)N(Cc1ccccc1)C1CCCCC1
inhibition (BDKRB2; cell-free assay; 10 µM): -3%

O=C(O)c1ccccn1
inhibition (MMP3; enzyme activity, inhibitor; 1 mM, pH 6): > 80%

COC(=O)CN1C(=O)Cc2c([nH]c3ccc(Br)cc23)-c2ccc(Cl)cc21
inhibition (Trypanothione synthetase; enzyme activity, inhibitor, absorbance; 30 µM): 37.4%

Cc1ccc(Nc2nccc(N(C)c3ccc4c(C)n(C)nc4c3)n2)cc1S(N)(=O)=O
inhibition (SIK1; enzyme activity, inhibitor; 10 µM): 69%

CCN(Cc1ccccc1C(F)(F)F)C(=O)C1CCN(S(=O)(=O)c2ccc3[nH]ncc3c2)CC1
inhibition (TACR1; ligand displacement, radioligand; 10 µM): 18%

CNC(=O)c1cc(Oc2ccc(NC(=O)Nc3ccc(Cl)c(C(F)(F)F)c3)cc2)ccn1
inhibition (SIK1; enzyme activity, inhibitor; 10 µM): 3%

CCCNc1nc2ccccc2n1Cc1ccc(Cl)cc1
inhibition (Tmem97; ligand displacement; 10 µM): 54%

NNC(COCc1ccccc1)c1nnnn1CC(=O)NCc1cccs1 (stereo not shown)
inhibition (EAPA; enzyme activity, inhibitor; 200 µM): 51.9%
